# Compounds with a hit are over-represented: about 1.5% of the library has one in this group of screens.
# Jurkat NFkB inh = lowers PMA/ionomycin-induced NF-kB signal in Jurkat cells; PMA/ionomycin-induced NF-kB luciferase reporter, luminescence; inhibition, % at 4 µM; 330,000 compounds, 0.53% hits; AID 435003; in the data active = inhibition above about 50%
# NR2E3 ag-1 = agonists of human nuclear receptor NR2E3. Q9Y5X4. GST-NR2E3/biotin-RetCOR TR-FRET, 1536-well. inhibition of corepressor binding, % at 4.78 µM. 320,000 compounds, 0.12% hits;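 active = percent inhibition above the cutoff of mean plus 3 SD of all tested compounds, set per screening campaign, cut at about 20% in these data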;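 also: 0% = DMSO wells and 100% = biotin wells as full block of FRET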
# Target sequence (Q9Y5X4 whole entry, looked up): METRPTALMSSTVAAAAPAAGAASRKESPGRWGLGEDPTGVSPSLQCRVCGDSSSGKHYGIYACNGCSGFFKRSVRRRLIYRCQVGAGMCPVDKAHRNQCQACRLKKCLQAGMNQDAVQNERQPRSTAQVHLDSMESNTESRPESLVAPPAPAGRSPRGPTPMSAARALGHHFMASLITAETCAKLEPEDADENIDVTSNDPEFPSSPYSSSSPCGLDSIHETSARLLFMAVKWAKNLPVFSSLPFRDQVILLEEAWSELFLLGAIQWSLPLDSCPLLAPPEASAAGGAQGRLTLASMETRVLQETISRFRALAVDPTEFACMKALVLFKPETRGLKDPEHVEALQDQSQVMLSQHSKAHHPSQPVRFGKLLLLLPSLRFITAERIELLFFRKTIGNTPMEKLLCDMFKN
#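 Material – GST-tagged NR2E3 plus biotinylated RetCOR corepressor · Quantity – NR2E3 fusion 1.35 nM · Times – 5 h incubation at 4 °C · Medium – pH 7.5 Tris-based buffer · Technique – TR-FRET, Eu(K)-anti-GST donor, streptavidin-D2 acceptor, ex 340, em 617/671 nm · Benchmarks – high control biotin, low control 0.6% DMSO · Format – 1536-well plates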
# JMJD2C inh = blocks human GASC-1 demethylase activity; Q9H3R0; GST-JMJD2C(1-420) H3K9me3 demethylation, DELFIA europium; inhibition, % at 2.35 µM; 330,000 compounds, 0.069% hits; AID 2099;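 active = more than half of a compound's replicate wells show inhibition beyond 50%, single wells judged on their own value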;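 also: signal counts dimethyl H3K9 product captured on neutravidin plate; 0% = median of DMSO wells and 100% = 0.3 times that DMSO median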
# NR2E3 ag-2 = agonists of human NR2E3 nuclear receptor; Q9Y5X4; AID 602229; 360,000 compounds, 0.35% hits; inhibition of corepressor binding, % at 3.98 µM; CHO-S Gal4-NCOR/VP16-NR2E3 two-hybrid, luciferase;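 active = inhibition above the mean of all tested compounds plus 3 SD, cut at about 70% in these data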;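 also: 0% = DMSO with NR2E3 transfected cells and 100% = cells lacking NR2E3 construct; higher means lower luciferase signal from less NR2E3 corepressor binding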
# GalR3 antag = antagonists of human GalR3. O60755. HEK293 GalR3-CNG cAMP membrane potential fluorescence; galR3 body fused to GalR1 C-terminus. inhibition, % at 3 µM. 360,000 compounds, 0.44% hits. AID 651719;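 active = inhibition above the screen-wide average plus 3 SD, cut at about 13% in these data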;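 also: forskolin and galanin both at EC90 stimulate the cells; cAMP rise reported by CNG channel membrane potential dye signal; 0% = forskolin plus galanin with DMSO and 100% = forskolin alone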
# Target sequence (O60755 1-299 limits assumed): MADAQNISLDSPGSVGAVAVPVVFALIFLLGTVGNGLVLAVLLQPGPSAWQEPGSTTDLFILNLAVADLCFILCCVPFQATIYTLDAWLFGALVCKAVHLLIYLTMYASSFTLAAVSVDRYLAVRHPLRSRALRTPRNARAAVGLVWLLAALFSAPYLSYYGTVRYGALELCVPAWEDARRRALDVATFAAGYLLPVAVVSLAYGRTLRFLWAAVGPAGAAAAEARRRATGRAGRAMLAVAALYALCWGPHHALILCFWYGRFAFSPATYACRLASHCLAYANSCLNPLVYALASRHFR
# 697 NFkB inh = inhibitors of the PMA/ionomycin-induced NF-kB reporter in 697 B cells | 697 B-cell NF-kB luciferase reporter, 16 h | inhibition, % at 4 µM | 330,000 compounds, 0.33% hits; in the data active = inhibition above about 35%
# Jurkat NFkB conf = inhibitors of the PMA/ionomycin-induced NF-kB reporter in Jurkat cells, retest; AID 435020; 2,700 compounds, 27% hits; Jurkat NF-kB luciferase, 16 h; shares compounds with Jurkat NFkB inh; inhibition, % at 4 µM;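 active = inhibition reaching about 45% at 4 µM in either replicate, limit read from the data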;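 also: plate controls were PMA/ionomycin stimulated DMSO wells for no effect and unstimulated DMSO wells for full effect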
# The depositor's hits bear a star; i = inactive; . = no result shown.
SMILES,Jurkat NFkB inh,NR2E3 ag-1,JMJD2C inh,NR2E3 ag-2,GalR3 antag,697 NFkB inh,Jurkat NFkB conf
CC1CC2(CC(CN(C3CCCCC3)C3CCCCC3)OC2=O)C(=O)O1 (stereo not drawn),.,.,.,9.7,.,.,.
O=C(Nc1ccccn1)c1ccc(Br)c(S(=O)(=O)N2CCCCC2)c1,9.8,0.7,1.4,-21.2,0.2,-1.3,.
O=C(N/N=C/c1ccccn1)c1ccc(Cl)c(Cl)c1,69.9*,-3.4,-19.4,-42.2,-3.7,2.9,-1.8
Cc1nc2ccccn2c1-c1csc(Nc2cccc(O)c2)n1,.,.,34.4,-16.7,-3.9,.,.
CCc1ccc2nc(SCC(=O)Nc3ccccc3N3CCOCC3)c(C#N)cc2c1,66.9*,-2.4,7.7,1.1,4.9,5.7,23.7
COc1ccc(/C=C2\SC(N3CCCCC3)=NC2=O)cc1OC,-13.2,-2.2,2.0,-31.6,-0.9,-1.2,.
CCOc1ccc2c(c1)OC(c1ccc(OC)cc1)(C(F)(F)F)NC2=O (stereo not drawn),56.6*,0.8,-29.7,-37.1,-3.4,-11.8,39.8
CCC(=O)c1ccc(OCC(=O)NC2CCCC2)cc1,-26.8,3.5,1.4,1.6,-2.4,6.6,.
COc1cc(C(=O)OCC(=O)Nc2sccc2C(N)=O)cc(OC)c1OC,53.9*,-0.2,-7.0,3.0,0.7,-44.1,24.1
CCOC(=O)C(C)Oc1cccc2c(=O)n(CC(=O)NCc3ccc4c(c3)OCO4)ccc12 (stereo not drawn),52.3*,1.6,0.0,22.0,.,-61.7,54.0*
COc1ccc(OCC(=O)Nc2ccccc2N2CCCCC2)cc1,63.5*,1.2,3.3,-54.7,-4.7,3.9,47.4
O=C(Nc1ccc(N2CCCCC2)cc1)c1ccc(F)cc1F,-175.4,3.3,-24.6,-138.6,-3.1,-202.2,-69.3
CS(=O)(=O)N1CCc2cc(S(=O)(=O)NCCNS(=O)(=O)c3ccc4c(c3)CCN4S(C)(=O)=O)ccc21,-28.8,-3.9,-4.2,4.5,-2.3,-27.2,.
CC(C)(C)c1ccc(S(=O)(=O)NCC(=O)N2CCN(Cc3ccccc3)CC2)cc1,20.6,5.2,-1.6,4.4,-2.5,-2.7,.
COc1nc(Nc2nc3ccccc3c(=O)[nH]2)nc2ccc(C)cc12,81.0*,1.1,20.1,11.2,-1.1,30.1,-4.9
Cc1ccc(C(=O)O/N=C(\N)c2ccccn2)c(C)c1,76.2*,1.4,-2.2,-30.1,-5.7,-11.8,92.2*
COc1cc2ncnc(NCc3ccccc3)c2cc1OC,2.5,0.1,-10.1,-7.9,1.5,5.5,.
COc1ccc(NC(=O)[C@H](C)NC(=O)C2CCN(S(=O)(=O)c3ccc(C)cc3)CC2)cc1OC,-1.5,2.7,-7.6,-6.0,5.1,-6.0,.
COc1ccccc1NC(=O)CSc1nc2ccccc2nc1N1CC(C)OC(C)C1 (stereo not drawn),3.6,2.3,9.6,-14.2,.,10.4,.
CNc1ccc2ncc(-c3ccccc3NC(C)=O)n2n1,.,.,.,2.9,-1.6,.,.
CN(c1ncc(C(F)(F)F)cc1Cl)N1C(=O)c2cccc([N+](=O)[O-])c2C1=O,8.7,2.0,-16.8,-10.4,-2.9,6.1,.
COc1cc(NC(=O)c2ccccc2-n2cnnn2)cc(OC)c1,4.5,-1.8,2.8,-2.5,-3.3,-22.3,.
CC1(C)CC[C@]2(CO)CC[C@]3(C)C(=CCC4[C@@]5(C)CC[C@H](O)[C@@](C)(CO)C5CC[C@]43C)[C@@H]2C1 (stereo partly drawn),0.2,.,30.3,-12.2,-4.8,1.3,.
Cc1ccc(NS(=O)(=O)c2ccc3c(c2)n(C)c(=O)n3C)cc1C,7.1,-2.0,-3.6,11.4,1.9,-6.1,.
CC1CCN(c2nc(-c3ccccc3O)nc3ccccc23)CC1,2.9,-3.9,12.4,-39.2,-1.7,-8.6,.
SMILES,Jurkat NFkB inh,NR2E3 ag-1,JMJD2C inh,NR2E3 ag-2,GalR3 antag,697 NFkB inh,Jurkat NFkB conf
O=C(O)C1Nc2c(Cl)cc(Cl)c(Cl)c2C2C=CCC12 (stereo not drawn),.,4.5,3.4,-38.8,-5.9,.,.
COc1ccc([C@H]2N[C@]3(CCCN(Cc4cccn4C)C3=O)[C@H]3C(=O)N(Cc4ccccc4)C(=O)[C@@H]23)cc1,.,.,.,-6.1,-3.8,.,.
O=C(c1cc(COc2cccc3cccnc23)on1)N1CCC[C@H]1CO,.,.,.,-15.7,-4.7,.,.
COc1cc(/C=C2/CCC/C(=C\c3cc(O)c(OC)c(Cl)c3)C2=O)cc(Cl)c1O,-3.3,4.0,-4.6,-1.2,-3.8,-36.9,.
CCCc1nnc(SCC(=O)Nc2cccc(Cl)c2Cl)o1,1.1,1.8,43.5,-21.5,-10.5,21.6,.
COc1ccc(CCNC(=O)CSc2ccc(-c3cccs3)nn2)cc1OC,-7.5,-3.0,-17.4,5.0,7.4,-2.8,.
CCOc1cccc2cc(-c3csc(NC(=O)CCC(=O)NCCCN4CCC(C)CC4)n3)c(=O)oc12,-185.1,-5.6,-6.5,.,.,-99.4,-70.8
O=C1CCc2cccc(O)c2N1,.,.,.,6.4,-0.1,.,.
COc1ccc(OC)c(COC(=O)c2cc([N+](=O)[O-])ccc2N2CCOCC2)c1,52.1*,-0.5,1.4,-23.4,-4.1,-37.6,30.2
C=CCCC(=O)Nc1nc(C)c(-c2csc(Nc3ccccc3OC)n2)s1,53.0*,-1.3,-4.2,-0.1,-4.4,-36.5,16.1
CN(Cc1ccccc1F)C(=O)CCNC(=O)c1ccc(C(C)(C)C)cc1,-8.4,-0.2,-8.5,0.9,-0.9,15.2,.
Cc1cccn2c(=O)c3cc(C(=O)NC4CCCC4)n(C)c3nc12,50.6*,1.7,-2.1,15.5,0.7,-24.3,12.9
Cc1cc(C)c(NC(=O)CSc2nnnn2-c2cccnc2)c(C)c1,-2.1,0.7,3.4,12.2,-4.9,7.4,.
COC(=O)c1[nH]c2ccc(Br)cc2c1NC(=O)CN1CCN(C2CCCCC2)CC1,68.3*,-0.6,17.8,20.1,-5.7,-0.6,45.6*
COc1cccc(-c2cc3nc(C)c(C)c(N4CCN(C(=O)c5ccoc5)CC4)n3n2)c1,.,.,.,-12.7,-3.8,.,.
CC(=Nc1cccc(O)c1)c1sc2ccccc2c1O,-120.6,-2.0,6.6,-91.5,-3.1,-185.3,.
CCOC(=O)c1ccc(Nc2cnc3ccccc3n2)cc1,-150.1,1.2,-18.3,-158.3,0.6,-115.5,-115.8
CN(C)C(=O)CSc1n[nH]c(=O)n1CCc1ccccc1,20.3,2.7,-4.0,-8.8,-3.7,13.9,.
CCCCN1Cc2cc(C(=O)c3cc(F)ccc3O)cnc2NC1=O,17.6,2.1,3.7,-21.2,2.7,24.3,.
COc1ccc(N(Cc2ccccc2)C(=O)CSc2nnc(Cn3nnc4ccccc43)o2)cc1,13.5,0.9,-1.8,11.6,-5.7,4.3,.
O=C(COC(=O)c1cccc(S(=O)(=O)N2CCOCC2)c1)NC1CCCCC1,.,.,.,-37.4,-5.3,.,.
CN(C)C(=O)/C(=C/c1cn(-c2ccccc2)nc1-c1cccc([N+](=O)[O-])c1)NC(=O)c1ccccc1,-6.7,1.4,-24.2,-7.7,0.2,12.2,.
CCOC(=O)c1sc(=NC(=O)c2cccc(C)c2)n(C)c1C,-186.3,3.7,4.1,-48.5,2.2,-114.4,-109.0
